Experiments:
[1] = target: T1, Opioid receptor (Mus musculus) (UniProt P42866+P32300+P33534); test: Opioid receptors antagonist potency in reversing the effects of normorphine was determined in mouse isolated vas deferens; type: functional, tissue-based
[2] = target: T1, Opioid receptor (Mus musculus); test: Opioid receptors antagonist potency in reversing the effects of Met5E was determined in mouse isolated vas deferens; type: functional, tissue-based
Method in brief: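 Electrically stimulated mouse isolated vas deferens. Antagonism is measured against agonist-induced effects, with Met⁵-enkephalin as the δ agonist. Antagonist potency is expressed as pA₂.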

Opioid receptor [3] = target: T2, Opioid receptor (Mus musculus, UniProt P42866+P32300+P33534); test: Concentration required to inhibit the stereospecific [3H]diprenorphine binding Opioid receptors in the presence of sodium(Na+) was determined in mouse isolated vas deferens; type: protein assay
Opioid receptor [4] = target: T2, Opioid receptor; test: Concentration required to inhibit the stereospecific [3H]diprenorphine binding Opioid receptors in the absence of sodium(Na+) was determined in mouse isolated vas deferens; type: protein assay

T1 sequence (P32300 whole entry, looked up): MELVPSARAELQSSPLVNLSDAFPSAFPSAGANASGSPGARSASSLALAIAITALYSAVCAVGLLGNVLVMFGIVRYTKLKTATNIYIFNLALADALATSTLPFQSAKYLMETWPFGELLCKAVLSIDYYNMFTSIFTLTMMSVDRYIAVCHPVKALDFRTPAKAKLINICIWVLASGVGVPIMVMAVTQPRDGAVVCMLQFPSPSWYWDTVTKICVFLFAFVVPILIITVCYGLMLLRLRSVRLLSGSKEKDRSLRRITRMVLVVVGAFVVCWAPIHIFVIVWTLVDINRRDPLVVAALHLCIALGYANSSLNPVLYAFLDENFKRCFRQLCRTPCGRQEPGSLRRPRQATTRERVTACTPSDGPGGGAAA
T1 sequence (P33534 whole entry, looked up): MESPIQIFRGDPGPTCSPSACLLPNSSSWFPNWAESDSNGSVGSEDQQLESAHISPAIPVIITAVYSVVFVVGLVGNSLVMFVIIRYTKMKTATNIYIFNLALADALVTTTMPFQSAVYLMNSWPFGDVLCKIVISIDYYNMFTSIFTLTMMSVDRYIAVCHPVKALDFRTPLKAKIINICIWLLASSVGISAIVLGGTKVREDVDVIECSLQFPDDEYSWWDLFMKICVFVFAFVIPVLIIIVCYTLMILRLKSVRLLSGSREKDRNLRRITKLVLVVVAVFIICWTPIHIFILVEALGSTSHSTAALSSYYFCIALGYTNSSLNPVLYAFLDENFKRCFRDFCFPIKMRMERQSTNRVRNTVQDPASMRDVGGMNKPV
T1 sequence (P42866 whole entry, looked up): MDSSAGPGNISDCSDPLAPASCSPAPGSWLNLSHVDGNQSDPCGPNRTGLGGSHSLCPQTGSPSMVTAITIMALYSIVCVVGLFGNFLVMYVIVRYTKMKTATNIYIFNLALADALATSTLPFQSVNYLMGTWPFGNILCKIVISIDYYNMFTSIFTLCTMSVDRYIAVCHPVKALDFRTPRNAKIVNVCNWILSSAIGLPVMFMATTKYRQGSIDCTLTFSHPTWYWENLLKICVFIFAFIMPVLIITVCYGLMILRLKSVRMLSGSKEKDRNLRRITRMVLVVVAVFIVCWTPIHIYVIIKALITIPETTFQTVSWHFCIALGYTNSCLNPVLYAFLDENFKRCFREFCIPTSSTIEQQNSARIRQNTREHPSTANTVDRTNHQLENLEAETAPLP

Row | SMILES | Concentration [1] | Concentration [2] | IC50 (Opioid receptor [3]) | IC50 (Opioid receptor [4])
1 | C=CCN1CC[C@]23c4c5ccc(O)c4O[C@H]2[C@@H](O)C=C[C@H]3[C@H]1C5 | 22.4 nM | 0.286 µM |  | 
2 | C=CC[N+]1(C)CC[C@]23c4c5ccc(O)c4O[C@H]2[C@@H](O)C=CC3[C@H]1C5.[I-] (stereo in doubt; A) |  |  | 11.5 µM | 8.5 µM
3 | C=CC[N+]1(C)CC[C@]23c4c5ccc(O)c4O[C@H]2[C@@H](O)C=CC3[C@H]1C5 (stereo in doubt; A) | 1250 nM | > 22 µM |  | 
4 | C=CC[N+]1(C)CC[C@]23c4c5ccc(O)c4O[C@H]2[C@@H](O)C=CC3[C@H]1C5.[I-] (stereo in doubt; B) |  |  | 0.51 µM | 0.44 µM
5 | C=CC[N+]1(C)CC[C@]23c4c5ccc(O)c4O[C@H]2[C@@H](O)C=CC3[C@H]1C5 (stereo in doubt; B) | 59.2 nM | 4.92 µM |  | 
